Active and inactive are the calls of the source.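 How the source made its calls, unless noted: active means inhibition at or above 50% relative to wild type and mutant plate controls; inactive means inhibition below 50%.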
Key:
[1] = inhibitors of TNFa-induced NFkB p65 translocation, primary screen, imaging, HUVEC, MLSMR starter and 10KST1 sets (AID 438;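 active means inhibition above 20% together with a positive visual image hit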;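 further: compound added about 3h40 before a 20 min TNFalpha stimulation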;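 on inhibition: signal is the nuclear over cytoplasmic p65 intensity ratio per well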); conditions: HUVEC TNFa-induced p65 nuclear translocation; cell count: measured here: nuclei count (cytotoxicity indicator), at 2.08 µM; inhibition: at 2 µM, stronger effect = higher value, 0% TNFa-plus-vehicle, 100% no-TNFa wells
[2] = inhibitors of E-selectin induction by TNFa, primary screen, imaging, HUVEC, immunofluorescence, MLSMR starter and 10KST1 sets (AID 487;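 active means visually confirmed hit in the image check and inhibition above 20%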;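 on inhibition: signal is fraction of cell area covered by stained E-selectin grains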;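 on nuclei count: 100% = median nuclei count of all wells on the same plate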); conditions: HUVEC TNFalpha-induced E-selectin immunofluorescence imaging, at 2 µM; inhibition: stronger effect = higher value; nuclei count: measured here: cell number, toxicity
[3] = DUSP6 inhibitors restoring Erk phosphorylation by chemical complementation, primary imaging in DUSP6-transfected HeLa (AID 609;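 active means compounds giving at least 50% inhibition in the cell-based MKP-3 phosphatase rescue imaging test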;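 on inhibition: phospho-Erk level distribution per well compared with pooled transfected vehicle control wells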); conditions: HeLa MKP-3 transfected, phospho-Erk imaging KS statistic, at 10 µM, cells stimulated with TPA for 15 min
[4] = target: Dual specificity protein phosphatase 6 (Homo sapiens) (UniProt Q16828); assay: as above; conditions: HeLa MKP-3 transfected, phospho-Erk imaging KS statistic; at 10 µM; stronger effect = higher value; cells stimulated with TPA for 15 min
Chain of Dual specificity protein phosphatase 6 (Homo sapiens) (Q16828 whole entry, looked up): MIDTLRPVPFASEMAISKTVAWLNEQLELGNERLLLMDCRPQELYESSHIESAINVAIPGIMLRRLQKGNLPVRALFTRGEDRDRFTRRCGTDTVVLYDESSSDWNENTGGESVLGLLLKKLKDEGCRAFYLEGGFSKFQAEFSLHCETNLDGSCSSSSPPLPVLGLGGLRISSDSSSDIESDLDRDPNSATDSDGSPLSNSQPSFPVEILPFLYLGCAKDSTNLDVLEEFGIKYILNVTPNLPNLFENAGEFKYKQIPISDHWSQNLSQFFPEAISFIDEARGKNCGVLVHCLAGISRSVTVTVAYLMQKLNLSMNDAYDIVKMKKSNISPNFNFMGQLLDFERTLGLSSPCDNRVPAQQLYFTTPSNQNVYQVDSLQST

[5] = target: Voltage-gated potassium channel subunit beta-2 (Rattus norvegicus) (UniProt P62483); assay: KvBeta enzyme negative modulators, primary screen, biochemical, NADPH fluorescence (AID 622;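 active means fluorescence slope higher than the sample average by over 3 SD, cut at about -0.22 in these data, passing the limit was not always enough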;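 further: slope of raw intensity against log time taken from 70 to 1610 s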); conditions: recombinant KvBeta, 4-cyanobenzaldehyde reduction, at 10 µM, stronger effect = higher value
Chain of Voltage-gated potassium channel subunit beta-2 (Rattus norvegicus) (P62483 whole entry, looked up): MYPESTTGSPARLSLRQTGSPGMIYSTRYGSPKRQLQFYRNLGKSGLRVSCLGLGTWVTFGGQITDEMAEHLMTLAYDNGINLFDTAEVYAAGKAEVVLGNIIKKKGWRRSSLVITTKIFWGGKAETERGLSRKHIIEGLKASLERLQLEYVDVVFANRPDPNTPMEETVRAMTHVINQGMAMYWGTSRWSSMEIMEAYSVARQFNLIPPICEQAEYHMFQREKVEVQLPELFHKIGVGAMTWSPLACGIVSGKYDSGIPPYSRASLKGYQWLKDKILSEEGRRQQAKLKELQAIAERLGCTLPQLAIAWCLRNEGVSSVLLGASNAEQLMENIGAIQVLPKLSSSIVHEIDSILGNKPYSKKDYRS

[6] = target: Voltage-gated potassium channel subunit beta-2 (Rattus norvegicus) (UniProt P62483); assay: KvBeta positive modulators, primary screen, biochemical, NADPH fluorescence (AID 623;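 active means NADPH fluorescence slope more negative than the mean of all samples by about 3 SD, 99.7% confidence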;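 further: fluorescence intensity change per second fitted from 20 to 320 s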); conditions: Recombinant KvBeta, NADPH fluorescence decrease slope, 10 min; at 10 µM; stronger effect = lower value
[7] = target: Alpha-2C adrenergic receptor (Homo sapiens) (UniProt P18825); assay: modulators of alpha2C/GIRK thallium flux, primary screen, cell-based, HEK293 alpha2C/GIRK1/2 (AID 624;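 active means fluorescence slope after compound addition differing from the mean of all screened samples at 99.7% confidence, in either direction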;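 further: slope of fluorescence ratio to pre-addition baseline per second over 15 to 24 s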); conditions: thallium flux BTC fluorescence, at 10 µM, actives lie on both sides
Chain of Alpha-2C adrenergic receptor (Homo sapiens) (P18825 whole entry, looked up): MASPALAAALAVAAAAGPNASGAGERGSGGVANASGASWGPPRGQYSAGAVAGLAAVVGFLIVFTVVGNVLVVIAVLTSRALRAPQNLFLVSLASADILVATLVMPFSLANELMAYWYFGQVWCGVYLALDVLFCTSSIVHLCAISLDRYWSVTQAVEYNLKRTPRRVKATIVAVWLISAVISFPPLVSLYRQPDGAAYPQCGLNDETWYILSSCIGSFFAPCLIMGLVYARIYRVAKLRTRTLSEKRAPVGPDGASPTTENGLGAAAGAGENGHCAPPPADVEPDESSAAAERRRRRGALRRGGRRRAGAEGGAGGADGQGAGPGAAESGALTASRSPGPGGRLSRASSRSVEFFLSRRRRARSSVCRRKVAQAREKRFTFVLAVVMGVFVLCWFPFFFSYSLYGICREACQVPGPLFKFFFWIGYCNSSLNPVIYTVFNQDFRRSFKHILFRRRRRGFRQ

[8] = inhibitors of larval lipid processing in zebrafish, primary screen, whole organism, PED6 fluorescence, gall bladder and intestine (AID 686;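 active means a full or partial loss of lipid-probe fluorescence in the fish gall bladder, intestine or both, judged by eye; inactive means no fluorescence loss, or compound toxic to the fish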;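 further: larvae 5 to 7 days old with five fish per well; signal comes from phospholipase A2 cleavage of quenched PED6 carried via bile; overnight exposure to compound and PED6 before scoring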); conditions: Zebrafish larvae PED6 lipid processing, fluorescence scoring; screened at 20 µM (by protocol)
Procedure, shortened: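 Test system – live zebrafish larvae aged 5-7 days, whole organism · Buffer or medium – E3 fish medium · Reagent – quenched phospholipase substrate PED6, 100 nM final, ingested by larvae · Doses – 20 µM single dose · Incubation – overnight compound and PED6 incubation · Technique – visual fluorescence microscopy scoring of gall bladder, gut · Read-out basis – visual per-well fluorescence inhibition score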

[9] = inhibitors of Chlamydomonas gravitaxis, primary screen, whole organism, Chlamydomonas reinhardtii, WT vs cilia-less mutant, absorbance, 96-well (AID 463189); conditions: OD600 absorbance, 2 days, at 10 µM, stronger effect = higher value;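 further: 0% = wild type cc124 cells in DMSO and 100% = ciliumless bld1 mutant cells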
[10] = measured here: cell density z-score
[11] = measured here: nuclear c-Myc green intensity z-score
[12] = measured here: nuclear pErk red intensity z-score, stronger effect = higher value

Row | Compound | cell count [1] | inhibition [1] | inhibition [2] | nuclei count [2] | z-score [3, 10] | z-score [3, 11] | z-score [3, 12] | inhibition [4] | fluorescence slope [5] | NADPH fluorescence slope [6] | slope [7] | outcome [8] | inhibition [9]
1 | Cc1nc2sc3c(c2c(=O)o1)CC(C)(C)OC3 | 555 | -9.6% (inactive) | 23.7% (inactive) | 115% | 0.476 | 1.45 | -1.12 | 7.7% (inactive) | -0.461 (inactive) | -1.1e-05 (inactive) | 0.0057 (inactive) | inactive | -15.1% (inactive)
2 | O=C(N(c1ccccc1)c1ccccc1)n1ccnc1 | 543 | -15.7% (inactive) | -71.5% (inactive) | 169% | -1.35 | -0.0585 | 1.08 | -11.5% (inactive) | -0.487 (inactive) | -5.7e-05 (inactive) | 0.00471 (inactive) | inactive | -0.901% (inactive)
3 | CCCCOc1ccc(C(=O)OC2CC(C)N(C)CC2C)cc1 (centres undefined) | 358 | -21.6% (inactive) | -186% (inactive) | 155% | -0.354 | -1.1 | -0.696 | -14% (inactive) | -0.46 (inactive) | -0.000115 (inactive) | 0.00554 (inactive) | inactive | 144% (active)
4 | COc1ccccc1N1CCN(C2CCN(C(=O)c3cc(OC)c(OC)c(OC)c3)CC2)CC1 | 454 | -8.3% (inactive) | -122% (inactive) | 170% | 0.498 | -1.6 | 1.25 | -3.95% (inactive) | -0.32 (inactive) | 2.2e-05 (inactive) | 0.0055 (inactive) | inactive | -0.971% (inactive)
5 | CCCCc1ccc(NC(=O)CSC2=C(C#N)C(c3ccco3)C3=C(CCCC3=O)N2)cc1 (centres undefined) | 384 | -8% (inactive) | -114% (inactive) | 151% | 0.415 | 1.7 | -0.943 | 7.42% (inactive) | -0.44 (inactive) | -9.7e-05 (inactive) | 0.00706 (inactive) | inactive | -5.66% (inactive)
6 | COc1ccc2[nH]c(C)c(C(=O)CN3CC(C)OC(C)C3)c2c1 (centres undefined) | 551 | -0.3% (inactive) | -1% (inactive) | 143% | -0.788 | 1.62 | -0.00446 | 3.5% (inactive) | -0.194 (inactive) | 2.2e-05 (inactive) | 0.00534 (inactive) | inactive | 7.59% (inactive)
7 | CCOCc1nc(N)[nH]c(=O)c1Cc1ccc(OC(C)C)cc1 | 350 | -14.1% (inactive) | -184% (inactive) | 133% | 0.756 | -0.664 | -2.13 | 17% (inactive) | -0.436 (inactive) | -2e-05 (inactive) | 0.00784 (inactive) | inactive | 23.2% (inactive)
8 | CCOC(=O)CC(=O)CSc1nc2c(cc1C#N)CCCCCC2 | 706 | -1.3% (inactive) | 25.1% (inactive) | 180% | -0.436 | -0.188 | -0.491 | -8.95% (inactive) | -0.285 (inactive) | -5.2e-06 (inactive) | 0.00458 (inactive) | inactive | 0.237% (inactive)
9 | CC(C)OC(=O)[C@H]1[C@H](c2ccc(Cl)cc2)[C@@](C#N)(C(N)=O)[C@@H]2C=CC(C(N)=O)=CN21 | 523 | -4.9% (inactive) | -24% (inactive) | 155% | 0.333 | 0.745 | -0.843 | 2.46% (inactive) | -0.335 (inactive) | 1.2e-05 (inactive) | 0.00427 (inactive) | inactive | 6.97% (inactive)
10 | COCCNc1oc(-c2ccc(Cl)cc2)nc1C#N | 465 | -6.3% (inactive) | -25.2% (inactive) | 161% | 1.04 | -0.285 | -0.188 | 2.46% (inactive) | -0.17 (inactive) | 9.3e-06 (inactive) | 0.00534 (inactive) | inactive | 10.6% (inactive)
11 | Cc1ccc(-c2ccc(/C=N/c3ncn[nH]3)o2)cc1Cl | 555 | -7% (inactive) | 17.3% (inactive) | 119% | 1.47 | 1.26 | 0.207 | 4.72% (inactive) | -0.446 (inactive) | -1.9e-05 (inactive) | 0.00689 (inactive) | inactive | 0.03% (inactive)
12 | CCCCNC(=O)C(C#N)c1nc2ccccc2nc1N1CCN(Cc2ccc3c(c2)OCO3)CC1 (centres undefined) | 555 | -0.5% (inactive) | 21.5% (inactive) | 145% | -1.05 | -1.11 | 1.27 | 15% (inactive) | -0.362 (inactive) | -1.5e-05 (inactive) | 0.00451 (inactive) | inactive | 12.9% (inactive)
13 | CC1(C)Cc2c(C#N)c(OCC(=O)c3ccc(Cl)cc3)nc(-c3ccoc3)c2CO1 | 654 | -2.9% (inactive) | 20% (inactive) | 170% | -0.432 | -0.355 | 0.479 | 13.2% (inactive) | -0.487 (inactive) | -4.2e-05 (inactive) | 0.00736 (inactive) | inactive | 40.4% (inactive)

— PubChem BioAssay
